Results taken from ChEMBL document CHEMBL3853323, “Small Antimicrobial Agents Based on Acylated Reduced Amide Scaffold” (J Med Chem, 2016).
Converted amounts (≈) assume the structure as drawn.

Experiments:
[1] = tested on: Escherichia coli; assay: Antibacterial activity against Escherichia coli ATCC 25922 after 16 to 20 hrs by two fold serial dilution method; type: functional
Summary of the method: (§1)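 MIC as lowest concentration giving complete inhibition of growth after 20 h; at least three independent experiments, each in duplicate.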

[2] = tested on: Pseudomonas aeruginosa; assay: Antibacterial activity against Pseudomonas aeruginosa ATCC 27853 after 16 to 20 hrs by two fold serial dilution method; type: functional; summary of the method: as §1
[3] = tested on: Klebsiella pneumoniae; assay: Antibacterial activity against Klebsiella pneumoniae ATCC 13383 after 16 to 20 hrs by two fold serial dilution method; type: functional; summary of the method: as §1
[4] = tested on: Staphylococcus aureus; assay: Antibacterial activity against methicillin-resistant Staphylococcus aureus ATCC 33591 after 16 to 20 hrs by two fold serial dilution method; type: functional
Summary of the method: (§2)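 Broth MIC: the lowest concentration giving complete growth inhibition after 20 h. Run at least three times, in duplicate each time.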

[5] = tested on: Staphylococcus epidermidis; assay: Antibacterial activity against methicillin-resistant Staphylococcus epidermidis RP62A after 16 to 20 hrs by two fold serial dilution method; type: functional; summary of the method: as §2
[6] = tested on: Enterococcus faecalis; assay: Antibacterial activity against vancomycin resistant Enterococcus faecalis ATCC 700802 after 16 to 20 hrs by two fold serial dilution method; type: functional; summary of the method: as §2
[7] = Hemolytic activity in human RBC after 1 hr; type: ADME, cell-based, Erythrocyte; details: human red blood cells
Summary of the method: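 Fresh K2EDTA human RBCs, PBS-washed, as 5% v/v suspension mixed 1:1 with compound dilutions, 37 °C for 1 h. Supernatant after centrifugation diluted in PBS, A540 read. % hemolysis relative to 2% Triton X-100 (positive) and PBS (negative). At least three runs, each in duplicate.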

[8] = Cytotoxicity against human HK2 cells assessed as cell viability at 25 ug/ml after 24 hrs by MTT assay; type: toxicity, cell-based; details: hk-2, 24 h
Summary of the method: (§3)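 Cells seeded at 5×10^4 per well and left 12 h, then exposed 24 h to compound at 100, 50, 25, 12.5 or 6.25 μg/mL diluted in medium. Medium replaced, MTT added for 4 h, solubilized 12 h at 37 °C, A550 read; viability % = (A − Ablank)/(Acontrol − Ablank) × 100. Run at least three times.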

[9] = Cytotoxicity against human K562 cells assessed as cell viability at 25 ug/ml after 24 hrs by MTT assay; type: toxicity, cell-based; details: k562, 24 h; summary of the method: as §3

Molecule: NCCCC[C@H](N)C(=O)N[C@@H](Cc1ccccc1)CN(CC(=O)N(Cc1ccccc1)Cc1ccccc1)C(=O)CC12CC3CC(CC(C3)C1)C2
- MIC [1]: 6.25 µg/mL (≈ 9.03 µM)
- MIC [2]: 25 µg/mL (≈ 36.1 µM)
- MIC [3]: 12.5 µg/mL (≈ 18.1 µM)
- MIC [4]: 6.25 µg/mL (≈ 9.03 µM)
- MIC [5]: 6.25 µg/mL (≈ 9.03 µM)
- MIC [6]: 6.25 µg/mL (≈ 9.03 µM)
- HC50 at 1 h [7]: 180 µg/mL
- Activity [8]: Non-Toxic
- Activity [9]: Non-Toxic

Molecule: NCCCC[C@H](N)CN(CC(=O)NCc1cccc2ccccc12)C(=O)c1ccc2ccccc2c1
- MIC [1]: 25 µg/mL (≈ 51.8 µM)
- MIC [2]: 6 µg/mL (≈ 12.4 µM)
- MIC [3]: 25 µg/mL (≈ 51.8 µM)
- MIC [4]: 25 µg/mL (≈ 51.8 µM)
- MIC [5]: 25 µg/mL (≈ 51.8 µM)
- MIC [6]: 25 µg/mL (≈ 51.8 µM)

Molecule: NCCCC[C@H](NC(=O)[C@@H](N)CCCN)C(=O)N[C@@H](Cc1ccccc1)CN(CC(=O)NCC12CC3CC(CC(C3)C1)C2)C(=O)CC12CC3CC(CC(C3)C1)C2
- MIC [1]: 6.25 µg/mL (≈ 8.07 µM)
- MIC [2]: 6.25 µg/mL (≈ 8.07 µM)
- MIC [3]: > 25 µg/mL
- MIC [4]: 3.12 µg/mL (≈ 4.03 µM)
- MIC [5]: 3.12 µg/mL (≈ 4.03 µM)
- MIC [6]: 6.25 µg/mL (≈ 8.07 µM)
- HC50 at 1 h [7]: 200 µg/mL
- Activity [8]: Non-Toxic
- Activity [9]: Non-Toxic

Molecule: CC(C)(C)c1ccc(CNC(=O)CN(C[C@H](Cc2ccccc2)NC(=O)[C@@H](N)CCCCN)C(=O)CC23CC4CC(CC(C4)C2)C3)cc1
- MIC [1]: 6.25 µg/mL (≈ 9.5 µM)
- MIC [2]: 6.25 µg/mL (≈ 9.5 µM)
- MIC [3]: 6.25 µg/mL (≈ 9.5 µM)
- MIC [4]: 6.25 µg/mL (≈ 9.5 µM)
- MIC [5]: 3.12 µg/mL (≈ 4.74 µM)
- MIC [6]: 6.25 µg/mL (≈ 9.5 µM)
- HC50 at 1 h [7]: 120 µg/mL
- Activity [8]: Non-Toxic
- Activity [9]: Non-Toxic

Molecule: COLISTIN
- MIC [1]: 0.5 µg/mL
- MIC [2]: 1 µg/mL
- MIC [3]: 0.5 µg/mL
- MIC [4]: > 50 µg/mL
- MIC [5]: > 50 µg/mL
- MIC [6]: > 50 µg/mL

Molecule: NCCCC[C@H](N)C(=O)N[C@@H](Cc1ccccc1)CN(CC(=O)NCc1cc(C(F)(F)F)cc(C(F)(F)F)c1)C(=O)CC12CC3CC(CC(C3)C1)C2
- MIC [1]: 3.12 µg/mL (≈ 4.23 µM)
- MIC [2]: 6.25 µg/mL (≈ 8.47 µM)
- MIC [3]: 6.25 µg/mL (≈ 8.47 µM)
- MIC [4]: 3.12 µg/mL (≈ 4.23 µM)
- MIC [5]: 3.12 µg/mL (≈ 4.23 µM)
- MIC [6]: 6.25 µg/mL (≈ 8.47 µM)
- HC50 at 1 h [7]: 210 µg/mL
- Activity [8]: Non-Toxic
- Activity [9]: Non-Toxic

Molecule: NCCCC[C@H](N)C(=O)N[C@@H](Cc1ccccc1)CN(CC(=O)NCc1cccc2ccccc12)C(=O)CC12CC3CC(CC(C3)C1)C2
- MIC [1]: 12.5 µg/mL (≈ 19.2 µM)
- MIC [2]: 6.12 µg/mL (≈ 9.39 µM)
- MIC [3]: 12.5 µg/mL (≈ 19.2 µM)
- MIC [4]: 6.25 µg/mL (≈ 9.59 µM)
- MIC [5]: 6.25 µg/mL (≈ 9.59 µM)
- MIC [6]: 12.5 µg/mL (≈ 19.2 µM)
- HC50 at 1 h [7]: 225 µg/mL
- Activity [8]: Non-Toxic
- Activity [9]: Non-Toxic

Molecule: NCCCC[C@@H](CN(CC(=O)NCc1cccc2ccccc12)C(=O)CC12CC3CC(CC(C3)C1)C2)NC(=O)[C@@H](N)CCCCN
- MIC [1]: > 50 µg/mL
- MIC [2]: > 50 µg/mL
- MIC [3]: > 50 µg/mL
- MIC [4]: > 50 µg/mL
- MIC [5]: > 50 µg/mL
- MIC [6]: > 50 µg/mL
